From ChEMBL document CHEMBL1154284, “Antioxidant effects of xanthohumol and functional impact on hepatic ischemia-reperfusion injury” (J Nat Prod, 2009) come the findings set out here.

Data set [1] addresses Bcl-2-like protein 1 (Rattus norvegicus) (UniProt P53563). Put plainly: Reduction of Bcl-xl level in Sprague-Dawley rat ischemic-reperfused hepatic tissue at 2.26 mM treated before ischemic period by Western blot analysis. Format: functional. In outline:
(§1)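 Rat livers given 2.26 mM or solvent via portal vein before 6 h cold ischemia and 150 min reperfusion. Western blot with antibodies to Bcl-xl or phospho-Akt (Ser-473, Thr-308), overnight at 4 °C, HRP secondary; β-actin loading control; densitometry; untreated livers as control; n = 3.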
In general terms: A western blot detects proteins with antibodies after separation by electrophoresis.

Data set [2] concerns HEK293. Nature of the data set: Antioxidant activity in human HEK293 cells loaded with dihyfrofluresceindiacetate at 40 uM. Type of data set: functional. In a few lines: (§2)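 HEK 293 cells grown to 85–90% confluency, pretreated 2 h with compound (40 μM) or NAC (1 mM); 20 μM dihydrofluorescein diacetate loaded during final 30 min at 37 °C in dark; washed, then 1 mM H2O2 for 20 min. Fluorescence ex 485/em 535 nm versus corresponding controls; mean ± SEM, n = 4.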

In data set [3] the target is RAC-alpha serine/threonine-protein kinase (Rattus norvegicus) (UniProt P47196). Put plainly: Inhibition of AKt phosphorylation in Sprague-Dawley rat ischemic reperfusion treated hepatic tissue at 2.26 mM before ischemic period by Western blot analysis. In a few lines: as §1
RAC-alpha serine/threonine-protein kinase (Rattus norvegicus), sequence (P47196 whole entry, the tested form may be a part): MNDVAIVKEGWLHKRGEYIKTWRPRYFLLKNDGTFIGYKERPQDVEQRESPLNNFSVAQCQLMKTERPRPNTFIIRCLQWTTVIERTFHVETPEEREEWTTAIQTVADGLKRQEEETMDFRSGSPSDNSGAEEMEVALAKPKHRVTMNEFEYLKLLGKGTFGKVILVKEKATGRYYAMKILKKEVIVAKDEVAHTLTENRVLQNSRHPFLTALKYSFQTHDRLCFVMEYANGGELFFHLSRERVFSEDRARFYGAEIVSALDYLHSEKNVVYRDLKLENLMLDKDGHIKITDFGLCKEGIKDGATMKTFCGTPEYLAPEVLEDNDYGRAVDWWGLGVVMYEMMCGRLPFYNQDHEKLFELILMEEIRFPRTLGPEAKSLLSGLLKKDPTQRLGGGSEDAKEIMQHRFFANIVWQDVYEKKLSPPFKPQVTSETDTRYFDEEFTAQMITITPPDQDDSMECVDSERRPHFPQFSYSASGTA
For the next data set, the species on record is Rattus norvegicus. Nature of the data set: Inhibition of ischemia-reperfusion-induced NF-kappaB binding activity in Sprague-Dawley rat liver at 2.26 mM treated prior to ischemic reperfusion by EMSA.
In data set [4] the test system is Liver. Nature of the data set: Effect on ischemic and reperfusion-induced injury in Sprague-Dawley rat hepatic tissue at 2.26 mM before ischemic period assessed as LDH level. The settings on record: Sprague-Dawely. Type of data set: functional, tissue-based. In a few lines:
(§3)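 Male Sprague–Dawley rats (200–240 g) livers perfused with Krebs–Henseleit buffer pH 7.4, 37 °C; 2.26 mM compound or solvent injected via portal vein before 6 h cold ischemia at 4 °C; reperfused 150 min at 37 °C. Perfusate ALT, AST, LDH measured over time on clinical analyzer at 37 °C; mean ± SEM, n = 3.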

Data set [5] in a line: Inhibition of TNF-alpha-induced NF-kappaB activation expressed in human HEK293 cells preincubated for 2 hrs before TNFalpha challenge by leuciferase reporter gene assay. Format: cell-based. In a few lines:
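HEK 293 cells transiently transfected (Ca2+-phosphate) with NF-κB-driven firefly luciferase plasmid, replated 1×10^5 cells/well, grown 16 h; preincubated 2 h with 5–60 μM, then 1 ng/mL TNF-α for 6 h; PDTC 50 μM positive control. Lysate luciferase read; solvent-treated = 100%; mean ± SEM, n = 3.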
(In general: A reporter such as luciferase makes a cellular process visible.)

A short description of data set [6]: Antioxidant activity assessed as superoxide radical anion scavenging activity after 100 secs by xanthine/xanthine oxidase method. Format: functional. In outline:
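Cell-free chemiluminescence: 1 mM xanthine with test solution (5–80 μM), reaction started by injecting 1 mM luminol and 0.5 U/mL xanthine oxidase (stock concentrations). Light read for 100 s at 37 °C; output as RLU or area under the curve, relative to solvent control (100%); n = 9.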

For data set [7], the system named is HEK293. Nature of the data set: Cytotoxicity against human HEK293 cells upto 10 to 300 uM after 3 hrs by MTT assay. Type of data set: cell-based. The settings on record: hek293, 3 h. In outline: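 HEK 293 cells near 85–90% confluency exposed 3 h to 10–300 μM; MTT added, 1 h at 37 °C; formazan dissolved in DMSO and absorbance read at 550 nm.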
(In general: Tetrazolium dyes change colour on reduction, which living cells bring about.)

Data set [8] has as its system Liver. Put plainly: Inhibition of ischemic and reperfusion-induced SOD activity in Sprague-Dawley rat hepatic tissue at 26.6 mM before ischemic period by pyragallol method. The settings on record: 2.26 mM, in the assay text read “2.26 mM” for “26.6 mM”. Format: functional, tissue-based. In outline:
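Perfused rat livers (portal-vein pretreatment before 6 h cold ischemia, 150 min reperfusion). Tissue SOD activity by pyrogallol autoxidation method (one unit inhibits autoxidation 50%), normalized to Bradford protein, expressed as percent of untreated controls; mean ± SEM, n = 3.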

For data set [9], the system named is Liver. Nature of the data set: Effect on ischemic and reperfusion-induced injury in Sprague-Dawley rat hepatic tissue at 2.26 mM before ischemic period assessed as ALT level. The settings on record: Sprague-Dawely. Format: functional, tissue-based. In outline: as §3
Data set [10] has as its system Liver. Put plainly: Inhibition of ischemic and reperfusion-induced oxidative stress in Sprague-Dawley rat hepatic tissue at 26.6 mM before ischemic period assessed as decrease in 8-isoprostane level. Format: functional, tissue-based. The following applies: 2.26 mM, in the assay text read “2.26 mM” for “26.6 mM”. In a few lines:
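Liver homogenates from perfused rat livers after cold ischemia/reperfusion; 8-isoprostane by competitive EIA with acetylcholinesterase conjugate, absorbance 412 nm; percent of untreated controls.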

Data set [11] concerns HEK293. Put plainly: Antioxidant activity in human HEK293 cells loaded with dihyfrofluresceindiacetate at 1 mM. Format: functional. In outline: as §2
Data set [12] has as its system Liver. Nature of the data set: Effect on ischemic and reperfusion-induced injury in Sprague-Dawley rat hepatic tissue at 2.26 mM before ischemic period assessed as AST level. Type of data set: functional, tissue-based. The following applies: Sprague-Dawely. In outline: as §3
For data set [13], the system named is Liver. Put plainly: Inhibition of ischemic and reperfusion-induced of GSH activity in Sprague-Dawley rat hepatic tissue at 26.6 mM before ischemic period by DTNB reduction assay. The following applies: 2.26 mM, in the assay text read “2.26 mM” for “26.6 mM”. Format: functional, tissue-based. In a few lines: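 Total glutathione in liver homogenate from perfused rat livers after cold ischemia/reperfusion, measured colorimetrically via DTNB reduction at 405 nm; normalized to Bradford protein; percent of untreated controls.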

Data set [14] has as its target T1, Caspase-3 (Rattus norvegicus) (UniProt P55213).
T1 sequence (whole entry): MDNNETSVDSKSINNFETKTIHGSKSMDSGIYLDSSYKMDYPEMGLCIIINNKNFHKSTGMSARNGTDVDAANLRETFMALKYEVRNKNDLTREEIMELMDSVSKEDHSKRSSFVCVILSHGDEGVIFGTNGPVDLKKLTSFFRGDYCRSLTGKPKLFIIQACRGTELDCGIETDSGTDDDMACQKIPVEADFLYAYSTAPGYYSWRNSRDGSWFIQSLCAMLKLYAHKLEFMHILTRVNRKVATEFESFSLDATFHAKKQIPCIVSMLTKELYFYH
Put plainly: Induction of caspase 3 in Sprague-Dawley rat ischemic-reperfused hepatic tissue assessed as generation of free fluorescent 7-amino-4-trifluoro-methylcoumarin at 2.26 mM treated before ischemic period. In outline:
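Isolated perfused rat livers (2.26 mM or solvent into portal vein, 6 h 4 °C cold ischemia, 150 min reperfusion). Tissue extracts incubated with Ac-DEVD-AFC; AFC fluorescence ex 385/em 505 nm; untreated livers set as 1; mean ± SEM, n = 3.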

Calls of active or inactive are those of the source. No cut-off for these calls is given here.

Bcl-2-like protein 1 (Rattus norvegicus), sequence (P53563 whole entry, the tested form may be a part): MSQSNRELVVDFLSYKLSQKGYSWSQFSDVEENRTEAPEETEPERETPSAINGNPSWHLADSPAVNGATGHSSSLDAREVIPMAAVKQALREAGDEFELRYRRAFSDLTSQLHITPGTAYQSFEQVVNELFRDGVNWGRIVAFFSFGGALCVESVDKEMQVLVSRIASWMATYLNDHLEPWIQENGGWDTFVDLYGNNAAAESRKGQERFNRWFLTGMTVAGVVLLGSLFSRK

For orientation: IC50 means the midpoint of a concentration-inhibition curve. Regarding `COc1cc(O)c(CC=C(C)C)c(O)c1C(=O)/C=C/c1ccc(O)cc1` [XANTHOHUMOL], the result in data set [1] and in data set [14] was Active. Further, the Activity is on record as 71.9% in the data set on HEK293 [2], “Non-toxic” in the data set on HEK293 [7] and 46.2% with HEK293 [11]. The inhibition result (in data set [3]; in the data set filed under Rattus norvegicus; with Liver [8]; in the data set with Liver [10]; in the data set on Liver [13]) was “Active” in each case. Also, the result with Liver [4], in the data set on Liver [9] and in the data set on Liver [12] was inactive. The half-inhibitory concentration (IC50) in data set [5] was determined as 35 µM; in [6] it was 15 µM.
